Active and inactive are the calls of the source. The rule behind the calls is not given here.
How the values were obtained:
[1] = biological target: T1, Retinoic acid receptor beta (Homo sapiens) (UniProt P10826); assay: Transcriptional activation of human RARbeta expressed in human MG63 cells coexpressing RARE at 1 uM after 48 hrs by luciferase reporter gene assay; type: cell-based; conditions: MG-63
T1 sequence (whole entry): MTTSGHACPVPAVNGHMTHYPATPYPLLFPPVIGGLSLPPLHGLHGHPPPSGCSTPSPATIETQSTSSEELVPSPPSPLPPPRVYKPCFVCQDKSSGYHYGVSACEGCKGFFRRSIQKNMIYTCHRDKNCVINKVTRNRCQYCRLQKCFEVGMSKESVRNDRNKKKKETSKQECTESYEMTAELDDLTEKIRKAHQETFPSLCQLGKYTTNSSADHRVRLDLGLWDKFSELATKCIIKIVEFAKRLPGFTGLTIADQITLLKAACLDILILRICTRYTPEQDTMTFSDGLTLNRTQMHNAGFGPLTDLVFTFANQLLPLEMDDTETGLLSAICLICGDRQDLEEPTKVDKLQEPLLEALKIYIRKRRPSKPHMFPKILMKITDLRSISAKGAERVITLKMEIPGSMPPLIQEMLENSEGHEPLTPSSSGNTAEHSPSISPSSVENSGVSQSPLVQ
Summary of the method: (§1)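 MG-63 cells were seeded at 2 × 10^5/well, then transfected using Tfx-50 with an SV40-Luc pGL3 reporter plus pRL-CMV. Cells were treated at 10^-6 M for 2 days. Luciferase was normalised to Renilla and reported as fold versus ethanol control, from at least three repeats with SEM.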

[2] = biological target: T2, Cellular retinoic acid-binding protein 2 (Rattus norvegicus) (UniProt P51673); assay: Transcriptional activation of rat CRABP2 expressed in human MG63 cells coexpressing RXRE at 1 uM after 48 hrs; type: cell-based; conditions: MG-63; summary of the method: as §1
T2 sequence (whole entry): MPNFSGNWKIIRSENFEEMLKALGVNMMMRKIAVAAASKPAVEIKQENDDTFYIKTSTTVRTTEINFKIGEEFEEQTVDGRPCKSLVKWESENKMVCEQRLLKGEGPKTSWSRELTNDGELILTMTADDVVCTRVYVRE

HL-60 [3] = assay: Induction of cell differentiation in human HL60 cells assessed as differentiation in to granulocytes; type: functional, cell-based
HL-60 [4] = assay: Antiproliferative activity against human HL60 cells after 24 hrs; type: functional, cell-based
HL-60 [5] = assay: Induction of apoptosis in human HL60 cells after 24 hrs; type: functional, cell-based; conditions: in the assay text read “after 3 days” for “after 24 hrs”
Summary of the method: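 HL-60 cells were seeded at 10^5 cells/well in RPMI-1640 and treated at 10^-6–10^-4 M. They were propidium iodide-stained and analysed by flow cytometry for cell cycle. Apoptosis is expressed as percent dead cells relative to the total untreated cell count, shown as mean with SEM.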

[6] = biological target: T3, Retinoic acid receptor RXR-alpha (Homo sapiens) (UniProt P19793); assay: Transcriptional activation of Gal4-tagged human RXRalpha expressed in human MG63 cells at 1 uM after 48 hrs; type: cell-based; conditions: MG-63
T3 sequence (whole entry): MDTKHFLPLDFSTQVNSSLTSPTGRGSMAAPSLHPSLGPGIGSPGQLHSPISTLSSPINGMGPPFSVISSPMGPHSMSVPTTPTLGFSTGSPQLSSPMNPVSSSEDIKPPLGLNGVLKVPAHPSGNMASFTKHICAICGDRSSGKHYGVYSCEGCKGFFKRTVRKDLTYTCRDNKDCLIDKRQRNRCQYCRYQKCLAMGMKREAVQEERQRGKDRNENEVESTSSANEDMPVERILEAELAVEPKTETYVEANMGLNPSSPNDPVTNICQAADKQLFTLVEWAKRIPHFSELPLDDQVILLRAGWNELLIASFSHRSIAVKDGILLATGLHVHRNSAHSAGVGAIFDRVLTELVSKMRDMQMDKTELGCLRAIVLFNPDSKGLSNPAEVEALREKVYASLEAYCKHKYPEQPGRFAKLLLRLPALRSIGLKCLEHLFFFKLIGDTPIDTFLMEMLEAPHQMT
Summary of the method: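 Human osteosarcoma MG-63 cells in DMEM with 10% charcoal-stripped FCS were seeded at 2 × 10^5/well the day before transfection. They were cotransfected with human RXR fused to the GAL4 DNA-binding domain, a GAL4-site luciferase reporter and a pRL-CMV control. Cells were then exposed at 10^-6 M for 48 h. Firefly luciferase was normalised to Renilla and expressed as fold over ethanol vehicle, from three experiments with SEM.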

HL-60 [7] = assay: Cell cycle arrest in human HL60 cells assessed as accumulation at G0/G1 phase at 25 uM after 24 hrs by flow cytometry; type: functional, cell-based
Summary of the method: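 HL-60 cells grown in RPMI-1640 with 10% charcoal-stripped FCS and kanamycin at 37 °C in 5% CO2. Cells were exposed at 2.5 × 10^-5 M for 24 h, stained with propidium iodide at 4 °C for 20 min and analysed on a 488 nm flow cytometer. The percentage of cells in G0/G1 is given relative to untreated cells.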

| Structure (SMILES) | Activity [1] | Activity [2] | Activity (HL-60 [3]) | Activity (HL-60 [4]) | Activity (HL-60 [5]) | Activity [6] | Activity (HL-60 [7]) |
| --- | --- | --- | --- | --- | --- | --- | --- |
| CC(C)=CCC/C(C)=C/CC/C=C/CC/C(C)=C/C(=O)O | Active | inactive | – | – | – | – | – |
| CC(C)=CCC/C(C)=C/CC/C(C)=C/CC/C=C/C(=O)O | Active | inactive | Active | Active | Active | Active | Active |
| C/C=C/CC/C(C)=C/CC/C(C)=C/CC/C(C)=C/C(=O)O | Active | inactive | – | – | – | – | – |
| CC(C)=CCC/C=C/CC/C(C)=C/CC/C(C)=C/C(=O)O | Active | inactive | – | – | – | – | – |

Reference: ChEMBL document CHEMBL1212902, “Efficient synthesis and biological evaluation of demethyl geranylgeranoic acid derivatives” (Bioorg Med Chem, 2010)
